Molecules are shown by their SMILES. Active and inactive are the calls of the source. A value given as a limit tells only on which side of the number the result lay.

Data set [1] deals with Delta-type opioid receptor (Mus musculus, UniProt P32300). Nature of the data set: Agonist activity at delta opioid receptor in mouse vas deferens assessed as inhibition of electrically-induced twitches. The class given is functional, tissue-based. The procedure, abridged:
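MVD: paired rectangular pulses (1-ms width, 100-ms apart, 9 V/cm, supramaximal) every 10 s; isometric twitch recording; dose–response curves, IC50 read graphically; mean of five to eight measurements.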

The target of data set [2] is Mu-type opioid receptor (Cavia porcellus, UniProt P97266). The data set can be described thus: Agonist activity at mu opioid receptor in guinea pig ileum assessed as inhibition of electrically-induced twitches. The class given is functional, tissue-based. The procedure, abridged: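 GPI: twitches evoked at 0.1 Hz, 50 V, 0.5-ms pulse width; isometric recording; dose–response curves with IC50 derived graphically; arithmetic mean of five to eight measurements.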

A short description of data set [3]: Distribution coefficient, log D in octanol and […] at pH 7.4. Format: physicochemical. The procedure, abridged:
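Shake-flask: 50 µg peptide in pre-equilibrated 0.05 M Hepes/0.1 M NaCl pH 7.4 with octanol, vortexed 2 min, centrifuged; both phases quantified by RP-HPLC; D = octanol/buffer ratio; triplicate.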

Data set [4] is described as follows: Half life in mouse serum. Format: ADME, cell-free. The essentials:
(§1)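 Peptides at 500 µM final in 15% mouse brain homogenate (washed) or 100% mouse serum, 2.3 mg/mL protein, 50 mM Tris pH 7.4, 37 °C; sampled 0–300 min in triplicate; stopped with acetonitrile, acidified, centrifuged, remaining peptide by RP-HPLC.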

The target of data set [5] is Mu-type opioid receptor (Rattus norvegicus, UniProt P33535). Nature of the data set: Binding affinity to mu opioid receptor in rat brain synaptosome membrane by radioligand binding assay. Format: cell membranes. The essentials: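 Competition vs [3H]Tyr-D-Ala-Gly-MePhe-Gly-ol (DAMGO-type mu ligand) 0.5 nM, 1 h, on rat brain synaptosomal membranes (300–500 µg/mL protein) in 50 mM Tris–HCl pH 7.4; nonspecific binding with 10 µM naloxone; duplicates, repeated at least three times.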

Data set [6] addresses Delta-type opioid receptor (Rattus norvegicus, UniProt P33533). Nature of the data set: Binding affinity to delta opioid receptor in rat brain synaptosome membrane by radioligand binding assay. Format: cell membranes. The procedure, abridged:
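Displacement of [3H]Tyr-c[D-Pen-Gly-Phe-D-Pen]-OH 1 nM, 3 h incubation, rat brain synaptosomal membranes (300–500 µg/mL protein), 50 mM Tris–HCl pH 7.4; 10 µM naloxone defines nonspecific binding; duplicate assays, at least three repeats.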

The nature of data set [7]: Half life in mouse brain. The class given is ADME, tissue-based. The procedure, abridged:
as §1

Data set [8] is described as follows: Protein binding to BSA. Format: ADME, Bos taurus. The settings on record: cattle, isolated protein. The procedure, abridged: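 Peptides in mammalian Ringer's solution with 10 g/L BSA and 3.9% dextran, pH 7.4, 37 °C; ultrafiltration (30 kDa cut-off, 2000g, 10 min); total and free peptide by RP-HPLC; % bound = (T−F)/T×100; triplicate.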
The subject of data set [9] is Mus musculus. The data set can be described thus: Antinociceptive activity in mouse at 30 mg/kg, sc by tail flick test. Format: functional, organism-based. More on the design: dose 30 mg/kg. The essentials: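 Mice given 30 mg/kg sc (100 µL); 50 °C warm-water tail-flick, baseline responders under 5 s kept, 10 s cut-off; latencies at 5–60 min post-dose; %MPE = 100·(TL−CL)/(10−CL); saline control; six to eight mice per group, mean with SEM.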

Chain of Mu-type opioid receptor (Rattus norvegicus, UniProt P33535) (P33535 whole entry): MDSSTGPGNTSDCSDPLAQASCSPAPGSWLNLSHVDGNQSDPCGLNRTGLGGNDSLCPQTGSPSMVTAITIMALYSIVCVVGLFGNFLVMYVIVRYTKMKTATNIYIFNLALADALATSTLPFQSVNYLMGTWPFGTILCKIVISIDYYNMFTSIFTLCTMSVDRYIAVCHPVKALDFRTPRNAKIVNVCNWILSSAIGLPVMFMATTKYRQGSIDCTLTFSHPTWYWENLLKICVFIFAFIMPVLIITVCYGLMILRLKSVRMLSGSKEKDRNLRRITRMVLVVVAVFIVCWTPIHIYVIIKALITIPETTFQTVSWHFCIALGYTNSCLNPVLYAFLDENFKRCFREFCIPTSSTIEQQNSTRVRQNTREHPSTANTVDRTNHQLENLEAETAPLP
Chain of Delta-type opioid receptor (Rattus norvegicus, UniProt P33533) (P33533 whole entry): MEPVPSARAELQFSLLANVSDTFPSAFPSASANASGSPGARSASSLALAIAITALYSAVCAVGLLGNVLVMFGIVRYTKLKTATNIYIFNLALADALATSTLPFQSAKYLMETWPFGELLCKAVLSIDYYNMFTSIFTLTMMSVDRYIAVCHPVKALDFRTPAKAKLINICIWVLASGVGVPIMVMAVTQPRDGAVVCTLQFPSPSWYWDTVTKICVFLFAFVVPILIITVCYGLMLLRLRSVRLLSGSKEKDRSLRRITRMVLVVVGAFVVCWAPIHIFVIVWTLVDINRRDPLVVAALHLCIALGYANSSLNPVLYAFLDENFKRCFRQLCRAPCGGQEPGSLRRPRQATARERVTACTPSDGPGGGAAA
Chain of Mu-type opioid receptor (Cavia porcellus, UniProt P97266) (P97266 whole entry): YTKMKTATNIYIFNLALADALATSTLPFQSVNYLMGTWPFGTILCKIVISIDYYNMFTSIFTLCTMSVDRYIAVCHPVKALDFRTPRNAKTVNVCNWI
Chain of Delta-type opioid receptor (Mus musculus, UniProt P32300) (P32300 whole entry): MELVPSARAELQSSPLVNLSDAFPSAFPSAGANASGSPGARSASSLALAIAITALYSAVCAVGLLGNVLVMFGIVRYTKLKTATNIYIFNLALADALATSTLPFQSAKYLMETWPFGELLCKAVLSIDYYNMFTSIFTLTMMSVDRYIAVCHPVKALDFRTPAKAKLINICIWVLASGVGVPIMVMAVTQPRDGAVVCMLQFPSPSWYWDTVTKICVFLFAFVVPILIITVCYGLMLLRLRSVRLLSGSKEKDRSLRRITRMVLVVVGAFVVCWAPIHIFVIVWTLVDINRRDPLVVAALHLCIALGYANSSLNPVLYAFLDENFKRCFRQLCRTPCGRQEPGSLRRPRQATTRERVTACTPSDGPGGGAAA

Consider `COc1ccc(C[C@H](N=C(N)N)C(=O)N2CCC[C@H]2C(=O)N[C@@H](Cc2c[nH]c3ccccc23)C(=O)N[C@@H](Cc2ccccc2)C(N)=O)cc1`, for which the figures for the IC50 in [1] and in data set [2] were 1340 nM and 988 nM, respectively. In data set [3], this compound gave a logD of 0.21. The half-life in [4] stood at 0.522 h; in data set [7] it was 4.3 h. For the same compound, the Ki turned out to be 792 nM in data set [5] and 4790 nM in data set [6]. In addition, in data set [8], the Activity worked out at 40.58%.

On to `COc1ccc(C[C@H](NC(=N)N)C(=O)N2CCC[C@@H]2C(=O)NCC(=O)N[C@@H](Cc2c[nH]c3ccccc23)C(=O)N[C@@H](Cc2ccc(Cl)cc2)C(N)=O)cc1`, for which the IC50 in data set [1] was greater than 10000 nM; in data set [2], greater than 1000 nM. The compound also showed a logD in [3] of 1.64. Further, the half-life in [4] was found to be 3.6 h; in data set [7], 6.82 h. Further, the values for the Ki in data set [5] and in [6] were 919 nM and 1480 nM, respectively. Moreover, the Activity in data set [8] was determined as 62.52%. For the same compound, in data set [9], the outcome was Active.

As for `COc1ccc(C[C@H](N=C(N)N)C(=O)N2CCC[C@H]2C(=O)N[C@@H](Cc2c[nH]c3ccccc23)C(=O)N[C@@H](Cc2ccc(Cl)cc2)C(N)=O)cc1`, the IC50 in [1] amounted to 1290 nM; in data set [2] it was 845 nM. The logD in data set [3] came out at 1.33. For the same compound, the results for the half-life in [4] and in data set [7] were 0.803 h and 3.17 h, respectively. The Ki is 538 nM in data set [5] and 1370 nM in data set [6]. The Activity in data set [8] was found to be 65.57%.

Consider `COc1ccc(C[C@H](N=C(N)N)C(=O)N2CCC[C@@H]2C(=O)NCC(=O)N[C@@H](Cc2c[nH]c3ccccc23)C(=O)N[C@@H](Cc2ccccc2)C(N)=O)cc1`, for which the IC50 in data set [1] is greater than 10000 nM; in data set [2], greater than 1000 nM. Also, the pH-dependent lipophilicity (logD) in data set [3] is 0.78. In addition, the half-life came out at 2.75 h in data set [4] and 7.45 h in data set [7]. For the same compound, the results for the Ki in data set [5] and in data set [6] were 1060 nM and greater than 10000 nM, respectively. Besides, in data set [8], the Activity came out at 45.15%.

The values above are taken from ChEMBL document CHEMBL1146349, “Endomorphin-1 analogs with enhanced metabolic stability and systemic analgesic activity: design, synthesis, and pharmacological characterization” (Bioorg Med Chem, 2007).
